Fewer inactive variants are shown than the library holds.
B1: tRNA (parent)
chain: GUUCCGUUGGCGUAAUGGUAACGCGUCUCCCUCCUAAGGAGAAGACUGCGGGUUCGAGUCCCGUACGGAACG

Variants of: B1
Assay: yeast fitness relative to wild type (ratio to wild type); higher = fitter; tRNA-Arg(CCU), competitive growth, 37 C, YPD
Summary of the method: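 Amplicons of the tRNA-Arg(CCU) gene were sequenced, 100-nucleotide paired-end, from the start population and from each end population of a pooled yeast competition. The competition, in six parallel replicates, lasted 24 hours in YPD at 37°C. Fitness relative to wild type was calculated from changes in genotype frequencies. Genotypes had to have ≥ 100 starting reads, and estimates < 0.5 were set to 0.5.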

Row | Variant | yeast fitness
1 | U3C U8A C66A | 0.529
2 | U3C C61U U64C | 0.72
3 | U3C C4U | 1.01
4 | U3C A36U C62U | 0.553
5 | U3C G12A A21G C46G G50A | ≤ 0.5
6 | U3C U19A A65G | 0.796
7 | U3C C30U C55U G58A | ≤ 0.5
8 | U3C G56A C60A | 0.568
9 | U3C U7A C27A | ≤ 0.5
10 | U3C A40U C49A A70U | ≤ 0.5
11 | U3C A21U C66G | ≤ 0.5
12 | U3C G10C C34U | 0.586
13 | U3C G67A | 0.871
14 | U3C C11A C27G C33A A43C C46A C62A C66U | ≤ 0.5
15 | U3C A43C A69C | 0.762
16 | U3C G12A A45U C55U | ≤ 0.5
17 | U3C C55U G58A | 0.508
18 | U3G C5G U19C C66U | 0.57
19 | U3C C4U U35C A70U | 0.544
20 | U3C C31G C34U G38A | ≤ 0.5
21 | U3G | 0.978
22 | U3G A37G | 0.724
23 | U3C C24U A36C G63A | ≤ 0.5
24 | U3C G6C A14U G25A G38A U47A | ≤ 0.5

Row | Variant | yeast fitness
25 | U3C C4A G17A G41A C66U | ≤ 0.5
26 | U3C G52A | 0.743
27 | U3C C11U C22A C29G C33U U64C A70C | ≤ 0.5
28 | U3G A15G A21U C24U G38A C61G C66U A69U | ≤ 0.5
29 | U3G A14C C24G C60U U64A | ≤ 0.5
30 | U3C G44C C46A | 0.672
31 | U3C A37G A70U | 0.568
32 | U3C C55U C61A | ≤ 0.5
33 | U3C C34G C49A G50A | ≤ 0.5
34 | U3C C31U C62U | 0.804
35 | U3C C31U U54A | 0.583
36 | U3C C31U G58C | 0.712
37 | U3C C11A G25A C46G A57U | 0.504
38 | U3G A20C | 0.987
39 | U3G A14G C62G A69G | ≤ 0.5
40 | U3C U35C A57G | 0.541
41 | U3C C4G A42G | 0.57
42 | U3C C5G G38A | ≤ 0.5
43 | U3C G25A C29U | 0.681
44 | U3C G9A C34G A42G C49G C62U A69C | ≤ 0.5
45 | U3C C33A C61G | 0.731
46 | U3C G23A U28G | ≤ 0.5
47 | U3C G10C A20C G56C | 0.577
48 | U3C G25A A37U | 0.574

Row | Variant | yeast fitness
49 | U3C G39A A57U C62G | ≤ 0.5
50 | U3C C31U G68C | 0.664
51 | U3C A45G | 0.903
52 | U3C C30G U64A A70C | ≤ 0.5
53 | U3C G12A U13C A37C A45U G48C | ≤ 0.5
54 | U3G A14G C62A | 0.603
55 | U3C C22U G48A | 0.955
56 | U3C C5G C34A A37U G44A G51A C55A | ≤ 0.5
57 | U3G C4U U35A G58A | ≤ 0.5
58 | U3C A40U A69U | 0.755
59 | U3C A21U A69U | 0.537
60 | U3C G9A G48C | 0.784
61 | U3C G23C C30A A36G G38C | ≤ 0.5
62 | U3G A20G C49U | ≤ 0.5
63 | U3C G56A | 1.03
64 | U3C C5A C34U U35A C49A U54A | ≤ 0.5
65 | U3C A40U G44C | 0.625
66 | U3C C30A C31U | 0.747
67 | U3C C4U U64A | 0.617
68 | U3C C11A C27G C33A A43C C46A | 0.687
69 | U3C C11U A36C A65C C66U | ≤ 0.5
70 | U3C C22A U47A A70G | ≤ 0.5
71 | U3C U16C C30G C31G A37U G56C | ≤ 0.5
72 | U3C U28A U35C A37C G56C A57G G68U | ≤ 0.5

Row | Variant | yeast fitness
73 | U3C C5G A21U A42C | ≤ 0.5
74 | U3C C30G A42C | ≤ 0.5
75 | U3C C31U G39A G44A C61U | ≤ 0.5
76 | U3C G12A G25A | 0.992
77 | U3C C4G U8G A42G C62G A65C | ≤ 0.5
78 | U3C G12A | 0.963
79 | U3C C31U A65C | 0.791
80 | U3C A40G C46A A69C | 0.706
81 | U3C C24G G44A | ≤ 0.5
82 | U3C U7C U8A A15U G50A U53A | ≤ 0.5
83 | U3G C4A | 0.949
84 | U3C G39A | 0.898
85 | U3C G18C C31G C34G | ≤ 0.5
86 | U3C U8A U19A | 0.63
87 | U3C U8G U32A C33G A43U C61U C62U | ≤ 0.5
88 | U3C G10A C22A C24G | ≤ 0.5
89 | U3C G10A G52A U54C G56A G58A | ≤ 0.5
90 | U3C C4A A65C | 0.62
91 | U3C U7A G44C C61U C62U G63C C66U A69G | ≤ 0.5
92 | U3C G68U | 0.857
93 | U3G A43G | 0.936
94 | U3C C4U A21G C46A | 0.628
95 | U3C C30A | 1.06
96 | U3C C4G U28C A43C | ≤ 0.5

Row | Variant | yeast fitness
97 | U3G C5G A20C A43C | 0.557
98 | U3C G51C A57G | ≤ 0.5
99 | U3C U8A G25A A45G | 0.578
100 | U3C U13C G17A C24U G52A | ≤ 0.5
101 | U3C G12A G44C | 0.546
102 | U3C A36G | 0.91
103 | U3C C4G A42G A45U C66U | 0.53
104 | U3C C62U A69C | 0.756
105 | U3C C49G A65U | 0.658
106 | U3C C29U C33A A40C | ≤ 0.5
107 | U3C G50A A57G | 0.632
108 | U3C G10A C46U U47A U54C | ≤ 0.5
109 | U3C U28G A57C | ≤ 0.5
110 | U3C A45U U64C | 0.709
111 | U3C G12A A45U C66G | 0.685
112 | U3C A45C G67A | ≤ 0.5
113 | U3C U19A C27G C62U | ≤ 0.5
114 | U3C G58C | 0.97
115 | U3C A40G C46A C62G A69U | ≤ 0.5
116 | U3C C33U | 0.803
117 | U3C G58A G68C | 0.59
118 | U3G C4A G9A G56A C61G | ≤ 0.5
119 | U3C C55U | 0.687
120 | U3C C55A | 0.687

Row | Variant | yeast fitness
121 | U3C C46G A69C | 0.625
122 | U3C A37G | 0.784
123 | U3C A37U | 0.806
124 | U3C C24U G56A | 0.757
125 | U3C G38A | 1.05
126 | U3C G38C | 0.813
127 | U3C C4G A15U C33A G52C | ≤ 0.5
128 | U3C G6A U54C C61G | ≤ 0.5
129 | U3C C5G U19G C31A C46A | 0.663
130 | U3C G18A C31G | ≤ 0.5
131 | U3C U7A A42C C49U C55U | ≤ 0.5
132 | U3G A15U C46G C61A | ≤ 0.5
133 | U3C C11U C61G A65C | ≤ 0.5
134 | U3C C29G C30G C49A G56C C61U | 0.789
135 | U3G C5G C11U C29U U32C C60U | ≤ 0.5
136 | U3C C22G G67U | 0.538
137 | U3C C31U G50A G58C C66U | ≤ 0.5
138 | U3C U19G A43U A65G G68A | ≤ 0.5
139 | U3C C11G A57G | ≤ 0.5
140 | U3C A40G C46A A65G | 0.763
141 | U3C G9A A57C | 0.584
142 | U3C C31A A42G A43G G68C | ≤ 0.5
143 | U3G C4A G6A U35C | ≤ 0.5
144 | U3C G23C C66U | ≤ 0.5

Row | Variant | yeast fitness
145 | U3C C30G A43C | 0.548
146 | U3C C29G C33A | ≤ 0.5
147 | U3C C24G C49U C55G G58A | 0.576
148 | U3G A40U A45U | 0.585
149 | U3C G6C G38C C46A | ≤ 0.5
150 | U3C U13A A20C C30A C31A U54A C55U | ≤ 0.5
151 | U3C G12A C33G A42C A65G | ≤ 0.5
152 | U3C A36C A43C A69C | ≤ 0.5
153 | U3C G17A U54C | ≤ 0.5
154 | U3C G50A A65U | 0.652
155 | U3G A45C G63A A69U | 0.831
156 | U3G C4A A40U C62U G63C | ≤ 0.5
157 | U3C U7C G41A A42C G50C A70G | ≤ 0.5
158 | U3G A15U C61A | ≤ 0.5
159 | U3C U26A C31U | 1.02
160 | U3C G58A C61U A70G | 0.777
161 | U3C G17C | 0.78
162 | U3C C11U C27G G52A | ≤ 0.5
163 | U3C C27G C30U G67A | 0.554
164 | U3C C22G | 0.859
165 | U3C U19C C34U U53C | ≤ 0.5
166 | U3C G18C C31G C61A | 0.535
167 | U3C G9A U28G | 0.59

Reference: the RNAGym collection of RNA variant scans (doi:10.1126/science.aae0568)
